From ChEMBL document CHEMBL1143257, “Structure-activity relationships of novel HIV-1 protease inhibitors containing the 3-amino-2-chlorobenzoyl-allophenylnorstatine structure” (Bioorg Med Chem, 2008)

Assays:
[1] = tested on: Human immunodeficiency virus 1; assay: Antiviral activity against HIV1 3B; assay type: functional, organism-based; details: Human immunodeficiency virus 1, 3B
[2] = Metabolic stability in human liver microsomes assessed as compound remaining at 5 uM in presence of NADPH by RP-HPLC; assay type: ADME, Microsome; details: read-out: Stability
Outline: (§1)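 Test drug at 5 µM incubated with liver microsomes (0.5 mg/ml) plus cofactor (1 mM NADPH or 5 mM UDPGA) at 37 °C for 30 min. Residual drug measured by RP-HPLC. Values are the mean percent remaining of duplicates.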

[3] = Metabolic stability in human liver microsomes assessed as compound remaining at 5 uM in presence of UDPGA by RP-HPLC; assay type: ADME, Microsome; details: read-out: Stability; outline: as §1
[4] = tested on: Human immunodeficiency virus 1; assay: Antiviral activity against HIV1 3B in presence of 50% human serum; assay type: functional, organism-based; details: Human immunodeficiency virus 1, 3B
[5] = target: Protease (Human immunodeficiency virus 1, UniProt Q9YQ12); assay: Inhibition of HIV1 protease
[6] = tested on: Human immunodeficiency virus 1; assay: Ratio of EC50 for HIV1 mutant strain 5 to EC50 for wild type HIV1; assay type: functional
[7] = tested on: Human immunodeficiency virus 1; assay: Ratio of EC50 for HIV1 mutant strain 6 to EC50 for wild type HIV1; assay type: functional
[8] = tested on: Human immunodeficiency virus 1; assay: Antiviral activity against HIV1 mutant strain 5; assay type: functional, organism-based
[9] = tested on: Human immunodeficiency virus 1; assay: Ratio of EC50 for HIV1 mutant strain 4 to EC50 for wild type HIV1; assay type: functional
[10] = tested on: Human immunodeficiency virus 1; assay: Antiviral activity against HIV1 mutant strain 3; assay type: functional, organism-based
[11] = tested on: Human immunodeficiency virus 1; assay: Antiviral activity against HIV1 mutant strain 2; assay type: functional, organism-based
Outline: (§2)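 PhenoSense phenotypic assay. Strain 2 protease carries L10I, G16A, K45V, F53L, I54V, K55N, D60E, L63P, A71V, I72K, V77I, V82F, I84V, L90M, I93L. EC50 in µM. Fold change is versus the wild-type EC50.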

[12] = tested on: Human immunodeficiency virus 1; assay: Antiviral activity against wild type HIV1; assay type: functional, organism-based
[13] = tested on: Human immunodeficiency virus 1; assay: Ratio of EC50 for HIV1 mutant strain 7 to EC50 for wild type HIV1; assay type: functional
Outline: (§3)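 PhenoSense phenotypic assay. Strain 7 protease mutations include T4A, L10I, K20R, L23I, L33F, E35D, M36I, K43T, M46L. EC50 in µM. Fold change is versus the wild-type EC50.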

[14] = tested on: Human immunodeficiency virus 1; assay: Ratio of EC50 for HIV1 mutant strain 2 to EC50 for wild type HIV1; assay type: functional; outline: as §2
[15] = tested on: Human immunodeficiency virus 1; assay: Antiviral activity against HIV1 mutant strain 1; assay type: functional, organism-based
Outline: (§4)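 PhenoSense phenotypic susceptibility assay on multi-drug-resistant clinical HIV-1 protease variant strains, run in parallel with a wild-type reference. EC50 read in µM. Fold change is mutant EC50 divided by wild-type EC50.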

[16] = tested on: Human immunodeficiency virus 1; assay: Antiviral activity against HIV1 mutant strain 6; assay type: functional, organism-based
[17] = tested on: Human immunodeficiency virus 1; assay: Ratio of EC50 for HIV1 mutant strain 3 to EC50 for wild type HIV1; assay type: functional
[18] = tested on: Human immunodeficiency virus 1; assay: Ratio of EC50 for HIV1 mutant strain 1 to EC50 for wild type HIV1; assay type: functional; outline: as §4
[19] = tested on: Human immunodeficiency virus 1; assay: Antiviral activity against HIV1 mutant strain 7; assay type: functional, organism-based; outline: as §3
[20] = tested on: Human immunodeficiency virus 1; assay: Antiviral activity against HIV1 mutant strain 4; assay type: functional, organism-based
[21] = Volume of distribution at steady state in Beagle dog at 15 mg/kg, iv; assay type: ADME, organism-based, Canis lupus familiaris; design: dose 15 mg/kg, route intravenous; details: in vivo, read-out: Vdss
[22] = Plasma clearance in Beagle dog at 15 mg/kg, iv; assay type: ADME, organism-based, Canis lupus familiaris; design: dose 15 mg/kg, route intravenous
[23] = Oral bioavailability in Beagle dog at 15 mg/kg; assay type: ADME, organism-based, Canis lupus familiaris; details: in vivo
[24] = AUC in Beagle dog at 15 mg/kg, po; assay type: ADME, organism-based, Canis lupus familiaris; design: dose 15 mg/kg, route oral; details: plasma
[25] = tested on: Liver; assay: Metabolic stability in dog liver microsomes assessed as compound remaining in presence of UDPGA by RP-HPLC; assay type: ADME, Canis lupus familiaris, Microsome; outline: as §1
[26] = Cmax in Beagle dog at 15 mg/kg, po; assay type: ADME, organism-based, Canis lupus familiaris; design: dose 15 mg/kg, route oral; details: in vivo
[27] = Plasma concentration in Beagle dog at 15 mg/kg, po after 12 hrs; assay type: ADME, organism-based, Canis lupus familiaris; design: dose 15 mg/kg, route oral
[28] = tested on: Liver; assay: Metabolic stability in dog liver microsomes assessed as compound remaining in presence of NADPH by RP-HPLC; assay type: ADME, Canis lupus familiaris, Microsome; outline: as §1
[29] = Tmax in Beagle dog at 15 mg/kg, po; assay type: ADME, organism-based, Canis lupus familiaris; design: dose 15 mg/kg, route oral; details: in vivo

Sequence of Protease (Q9YQ12 whole entry): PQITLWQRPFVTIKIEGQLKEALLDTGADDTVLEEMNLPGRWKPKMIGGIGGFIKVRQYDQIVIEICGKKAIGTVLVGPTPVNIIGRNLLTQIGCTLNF

| SMILES | EC50 [1] | remaining at 5 µM [2] | remaining at 5 µM [3] | EC50 [4] | Ki [5] | EC50 [8] | EC50 [10] | EC50 [11] | EC50 [12] | EC50 [15] | EC50 [16] | EC50 [19] | EC50 [20] | other results |
| --- | --- | --- | --- | --- | --- | --- | --- | --- | --- | --- | --- | --- | --- | --- |
| COc1ccc(C[C@H](NC(=O)c2cccc(N)c2Cl)[C@H](O)C(=O)N2CSC(C)(C)[C@H]2C(=O)NCc2ccccc2C)cc1 | 18 nM | 60% | > 95% | 88 nM | 0.311 nM | – | – | – | – | – | – | – | – | – |
| Cc1c(O)cccc1C(=O)N[C@@H](CSc1ccccc1)[C@H](O)CN1C[C@H]2CCCC[C@H]2C[C@H]1C(=O)NC(C)(C)C | 19 nM | – | – | 293 nM | 0.931 nM | 776 nM | 413 nM | 346 nM | 5.4 nM | 452 nM | > 1500 nM | 515 nM | > 1500 nM | Ratio EC50 [6]: 141; Ratio EC50 [7]: >273; Ratio EC50 [9]: >273; Ratio EC50 [13]: 94; Ratio EC50 [14]: 64; Ratio EC50 [17]: 75; Ratio EC50 [18]: 82 |
| CC(C)(C)NC(=O)[C@@H]1CN(Cc2cccnc2)CCN1C[C@@H](O)C[C@@H](Cc1ccccc1)C(=O)N[C@H]1c2ccccc2C[C@H]1O | 23 nM | – | – | 87 nM | – | > 1500 nM | 753 nM | 464 nM | 7.6 nM | 401 nM | 819 nM | 145 nM | 113 nM | – |
| Cc1ccccc1CNC(=O)[C@H]1N(C(=O)[C@@H](O)[C@H](Cc2ccc3c(c2)OCO3)NC(=O)c2cccc(N)c2Cl)CSC1(C)C | 20 nM | 74% | > 95% | 77 nM | 0.163 nM | – | – | – | – | – | – | – | – | – |
| COc1ccc(C[C@H](NC(=O)c2cccc(N)c2Cl)[C@H](O)C(=O)N2CSC(C)(C)[C@H]2C(=O)NCc2c(C)cccc2C)cc1 | 24 nM | 58% | > 95% | 14 nM | 0.138 nM | – | – | – | – | – | – | – | – | – |
| COc1cccc(C[C@H](NC(=O)c2cccc(N)c2Cl)[C@H](O)C(=O)N2CCC(C)(C)[C@H]2C(=O)NCc2c(C)cccc2C)c1 | 36 nM | 83% | > 95% | 87 nM | 0.75 nM | – | – | – | – | – | – | – | – | Vd [21]: 1.9 L/kg; clearance [22]: 16.7 mL/min/kg; bioavailability [23]: 146%; AUC [24]: 36.7 µM·h; Stability [25]: > 95%; Cmax [26]: 5000 nM; concentration at 12 h [27]: 710 nM; Stability [28]: 69%; Tmax [29]: 60 min |
| COC(=O)N[C@H](C(=O)N[C@@H](Cc1ccccc1)[C@@H](O)CN(Cc1ccc(-c2ccccn2)cc1)NC(=O)[C@@H](NC(=O)OC)C(C)(C)C)C(C)(C)C [ATAZANAVIR] | < 4 nM | 83% | > 95% | 9 nM | 0.05 nM | 266 nM | 23 nM | 48 nM | 1.5 nM | 92 nM | 134 nM | 74 nM | 95 nM | Ratio EC50 [6]: 180; Vd [21]: 2 L/kg; Ratio EC50 [7]: 90; clearance [22]: 26.7 mL/min/kg; bioavailability [23]: 102%; AUC [24]: 15 µM·h; Ratio EC50 [9]: 64; Stability [25]: > 95%; Cmax [26]: 4200 nM; Ratio EC50 [13]: 50; Ratio EC50 [14]: 32; concentration at 12 h [27]: 50 nM; Ratio EC50 [17]: 16; Stability [28]: 83%; Ratio EC50 [18]: 62; Tmax [29]: 30 min |
| CC(C)c1nc(CN(C)C(=O)N[C@H](C(=O)N[C@@H](Cc2ccccc2)C[C@H](O)[C@H](Cc2ccccc2)NC(=O)OCc2cncs2)C(C)C)cs1 [RITONAVIR] | 2 nM | – | – | 41 nM | – | > 3000 nM | > 3000 nM | > 3000 nM | 16 nM | 1730 nM | > 3000 nM | > 3000 nM | 1000 nM | – |
| Cc1cccc(C)c1CNC(=O)[C@H]1N(C(=O)[C@@H](O)[C@H](Cc2ccc3c(c2)OCO3)NC(=O)c2cccc(N)c2Cl)CSC1(C)C | 17 nM | 53% | > 95% | 20 nM | 0.07 nM | – | – | – | – | – | – | – | – | – |
| CCOc1ccc(C[C@H](NC(=O)c2cccc(N)c2Cl)[C@H](O)C(=O)N2CCC(C)(C)[C@H]2C(=O)NCc2c(C)cccc2C)cc1 | 63 nM | 53% | > 95% | 270 nM | 0.861 nM | – | – | – | – | – | – | – | – | – |
| COc1ccc(C[C@H](NC(=O)c2cccc(N)c2Cl)[C@H](O)C(=O)N2CCC(C)(C)[C@H]2C(=O)NCc2c(C)cccc2C)cc1 | 40 nM | 63% | > 95% | 80 nM | 0.804 nM | – | – | – | – | – | – | – | – | – |
| COc1cccc(C[C@H](NC(=O)c2cccc(N)c2Cl)[C@H](O)C(=O)N2CSC(C)(C)[C@H]2C(=O)NCc2ccccc2C)c1 | 21 nM | 66% | 93% | 138 nM | 0.255 nM | – | – | – | – | – | – | – | – | – |
| CC(C)CN(C[C@@H](O)[C@H](Cc1ccccc1)NC(=O)O[C@H]1CCOC1)S(=O)(=O)c1ccc(N)cc1 | 16 nM | – | – | 95 nM | 0.359 nM | 615 nM | 143 nM | 350 nM | 14 nM | 98 nM | 432 nM | 165 nM | 51 nM | Ratio EC50 [6]: 43; Ratio EC50 [7]: 30; Ratio EC50 [9]: 4; Ratio EC50 [13]: 12; Ratio EC50 [14]: 25; Ratio EC50 [17]: 10; Ratio EC50 [18]: 7 |
| CCOc1ccc(C[C@H](NC(=O)c2cccc(N)c2Cl)[C@H](O)C(=O)N2CSC(C)(C)[C@H]2C(=O)NCc2c(C)cccc2C)cc1 | 20 nM | 54% | > 95% | 66 nM | 0.152 nM | – | – | – | – | – | – | – | – | – |
| CC(C)(C)NC(=O)[C@@H]1C[C@@H]2CCCC[C@@H]2CN1C[C@@H](O)[C@H](Cc1ccccc1)NC(=O)[C@H](CC(N)=O)NC(=O)c1ccc2ccccc2n1 | 7 nM | – | – | 50 nM | – | > 500 nM | > 500 nM | 97 nM | 1.9 nM | > 500 nM | 158 nM | 141 nM | > 500 nM | – |
| CCOc1ccc(C[C@H](NC(=O)c2cccc(N)c2Cl)[C@H](O)C(=O)N2CSC(C)(C)[C@H]2C(=O)NCc2ccccc2C)cc1 | 6 nM | 65% | 89% | 35 nM | 0.31 nM | – | – | – | – | – | – | – | – | – |
| Cc1ccccc1CNC(=O)[C@H]1N(C(=O)[C@@H](O)[C@H](Cc2ccccc2)NC(=O)c2cccc(N)c2Cl)CSC1(C)C | 77 nM | 46% | > 95% | 165 nM | 0.353 nM | – | – | – | – | – | – | – | – | – |
